Laboratory results reported in PubChem BioAssay AID493093 (Broad Institute, 2011).
Activity calls are given as the source filed them.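 The calls were made as follows: active = compounds lowering viability with an AC50 at or under ten times their top valid dose; inconclusive = flat curve with 30 to 70% viability loss, or poor fit; inactive = flat near zero, weak potency, or rising signal.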

Test system: BJeHLT fibroblasts viability, Alamar Blue fluorescence, 48 h
Test: viability loss in BJeHLT fibroblasts, dose response, counter-screen for Ras selective lethality project, cell-based, dry powder, set 2 (AID 493093)
Conditions: not given
Method in brief: (§1)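 Test system: BJeHLT fibroblasts, BJ cells transformed with hTERT, SV40 LT and ST; input: 1000 cells per well; incubation: 48 h exposure, 37 °C, 5% CO2, ~16 h Alamar Blue; signal: Alamar Blue fluorescence, 544/590 nm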
Molecule `Cc1onc(C(=O)N2CCN(C(c3ccccc3)c3ccc(Cl)cc3)CC2)c1[N+](=O)[O-]` (stereo not given) has an AC50 of 0.51 µM. In the case of `Cc1onc(C(=O)N2CCN(C(c3ccccn3)c3ccccn3)CC2)c1[N+](=O)[O-]`, the AC50 is reported as > 47.6 µM (inactive). `Cc1onc(C(=O)N2CCN(C(c3ccc(F)cc3)c3ccc(F)cc3)CC2)c1[N+](=O)[O-]` showed an AC50 of 0.757 µM. Molecule `COc1ccc(C(c2ccc(OC)cc2)N2CCN(C(=O)c3ccc([N+](=O)[O-])o3)CC2)cc1` has an AC50 of 6.85 µM. `COc1ccc(C(c2ccc(OC)cc2)N2CCN(C(=O)c3noc(C)c3[N+](=O)[O-])CC2)cc1` showed an AC50 of 5.32 µM. `O=C(c1ccc([N+](=O)[O-])o1)N1CCN(C(c2ccccc2)c2ccccc2)CC1` showed an AC50 of 18.9 µM. For `Cc1onc(C(=O)N2CCN(C(c3ccccc3)c3ccccc3)CC2)c1[N+](=O)[O-]`, the AC50 was 4.97 µM. In the case of `Cc1onc(C(=O)N2CCN(C(c3ccc(Cl)cc3)c3ccc(Cl)cc3)CC2)c1[N+](=O)[O-]`, the AC50 is reported as 0.272 µM. In the case of `Cc1onc(C(=O)N2CCCN(C(c3ccccc3)c3ccccc3)CC2)c1[N+](=O)[O-]`, the AC50 is reported as 2.79 µM. In the case of `O=C(NCCNC(c1ccccc1)c1ccccc1)c1ccc([N+](=O)[O-])o1`, the AC50 is reported as 3.35 µM. With `O=C(c1ccc([N+](=O)[O-])o1)N1CCN(C(c2ccc(F)cc2)c2ccc(F)cc2)CC1` the AC50 was 12.1 µM. Work on `O=C(c1ccc([N+](=O)[O-])o1)N1CCCN(C(c2ccccc2)c2ccccc2)CC1` yielded an AC50 of 46.2 µM.

Test system: not listed separately
Test: as above
Conditions: BJeHLT fibroblasts viability, Alamar Blue fluorescence, 48 h; at 48 µM (top of the series)
Method in brief: as §1
With `O=C(c1noc2ccccc12)N1CCN(C(c2ccccc2)c2ccccc2)CC1` the activity change, negative = loss of viability was 15.4% (inactive). In the case of `CC(C)c1onc(C(=O)N2CCN(C(c3ccccc3)c3ccccc3)CC2)c1[N+](=O)[O-]`, the activity change, negative = loss of viability is reported as 10% (inactive). In the case of `Cc1onc(C(=O)N2CCN(C(c3ccccc3)c3ccccc3)CC2)c1Br`, the activity change, negative = loss of viability is reported as 15.1% (inactive). In the case of `Cc1onc(C(=O)NCCNC(c2ccccc2)c2ccccc2)c1[N+](=O)[O-]`, the activity change, negative = loss of viability is reported as -11.4% (inactive). In the case of `CC(=O)Nc1c(C(=O)N2CCN(C(c3ccccc3)c3ccccc3)CC2)noc1C`, the activity change, negative = loss of viability is reported as 8.25% (inactive). With `Cc1onc(C(=O)N2CCN(C(c3ccccc3)c3ccccc3)CC2)c1C` the activity change, negative = loss of viability was 18.4% (inactive). For `O=[N+]([O-])c1ccc(CN2CCN(C(c3ccccc3)c3ccccc3)CC2)o1`, the activity change, negative = loss of viability was -7.38% (inactive). In the case of `Cc1oc(C)c(C(=O)N2CCN(C(c3ccccc3)c3ccccc3)CC2)c1C`, the activity change, negative = loss of viability is reported as 19.3% (inactive). With `Cc1onc(C(=O)N2CCN(C(c3ccccc3)c3ccccc3)CC2)c1N` the activity change, negative = loss of viability was -0.577% (inactive). For `Cc1onc(C(=O)N2CCN(C(c3ccncc3)c3ccncc3)CC2)c1[N+](=O)[O-]`, the activity change, negative = loss of viability was -2.93% (inactive). For `Cc1ccc(C(=O)N2CCN(C(c3ccccc3)c3ccccc3)CC2)c([N+](=O)[O-])c1`, the activity change, negative = loss of viability was 13% (inactive). In the case of `Cc1onc(C(=O)N2CCN(C(c3ccccc3)c3ccccc3)CC2)c1NS(C)(=O)=O`, the activity change, negative = loss of viability is reported as 7.7% (inactive).

Same assay, conditions: BJeHLT fibroblasts viability, Alamar Blue fluorescence, 48 h; at 68 µM (top of the series)
With `Cc1onc(C(=O)N2CCN(Cc3ccccc3)CC2)c1[N+](=O)[O-]` the activity change, negative = loss of viability was 4.74% (inactive). For `CCOC(=O)N1CCN(C(=O)c2noc(C)c2[N+](=O)[O-])CC1`, the activity change, negative = loss of viability was 6.37% (inactive). With `COc1ccccc1N1CCN(C(=O)c2noc(C)c2[N+](=O)[O-])CC1` the activity change, negative = loss of viability was 7.12% (inactive). With `Cc1cc(C(=O)N2CCN(Cc3ccccc3)CC2)no1` the activity change, negative = loss of viability was 1.07% (inactive). With `Cc1onc(C(=O)NCc2ccc(F)cc2)c1[N+](=O)[O-]` the activity change, negative = loss of viability was 10.9% (inactive). With `Cc1onc(C(=O)N2CCOCC2)c1[N+](=O)[O-]` the activity change, negative = loss of viability was 1.06% (inactive).
